In ChEMBL document CHEMBL1138178, “Identification of novel parasitic cysteine protease inhibitors by use of virtual screening. 2. The available chemical directory” (J Med Chem, 2006):
Where a SMILES comes first, the peptide text is derived from it. The star is where a group is joined. Cbz = O=C(OCc1ccccc1)*; OBn = c1ccc(CO*)cc1

Assays:
Plasmodium falciparum [1] = assay: Antimalarial activity against Plasmodium falciparum W2; type: functional, organism-based
In short: (§1)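 Sorbitol-synchronized chloroquine-resistant W2 P. falciparum at 1% parasitemia, 2% hematocrit, RPMI-1640 with 10% human serum, 3% O2/6% CO2/91% N2; compounds from DMSO (max 0.1%) for 48 h; fixed in 1% formaldehyde 48 h, stained with 1 nM YOYO-1 in 0.1% Triton X-100; parasitemia by flow cytometry; IC50 from percent control parasitemia versus concentration.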

Vero [2] = assay: Cytotoxicity against Vero cells up to 50 uM; type: functional, cell-based, Chlorocebus sabaeus
In short: (§2)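 VERO monkey kidney fibroblast cells tested simultaneously with antileishmanial screen; cytotoxicity read by neutral red assay; IC50 computed from growth inhibition curve.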

Leishmania donovani = assay: Antileishmanial activity against Leishmania donovani promastigotes; type: functional, organism-based
Vero [3] = assay: Cytotoxicity against Vero cells; type: functional, cell-based; details: Chlorocebus sabaeus; in short: as §2
Falcipain 2 = biological target: T1, Falcipain 2 (Plasmodium falciparum, UniProt Q9N6S8); assay: Inhibition of falcipain2
T1 sequence (Q9N6S8 whole entry): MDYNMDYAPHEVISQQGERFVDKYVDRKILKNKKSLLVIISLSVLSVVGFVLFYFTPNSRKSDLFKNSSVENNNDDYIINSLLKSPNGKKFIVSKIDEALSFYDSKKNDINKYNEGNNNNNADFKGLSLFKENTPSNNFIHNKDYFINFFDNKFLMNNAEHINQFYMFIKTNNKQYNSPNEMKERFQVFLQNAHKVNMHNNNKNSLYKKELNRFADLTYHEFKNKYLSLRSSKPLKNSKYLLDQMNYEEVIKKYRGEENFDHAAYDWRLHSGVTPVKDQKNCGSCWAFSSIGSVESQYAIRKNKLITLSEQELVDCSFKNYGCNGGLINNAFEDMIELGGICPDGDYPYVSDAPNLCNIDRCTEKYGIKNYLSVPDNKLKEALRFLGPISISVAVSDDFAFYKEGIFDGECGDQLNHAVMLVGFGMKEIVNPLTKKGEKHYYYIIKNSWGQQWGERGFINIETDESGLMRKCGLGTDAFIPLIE

[4] = biological target: T2, Cysteine protease falcipain-3 (Plasmodium falciparum, UniProt Q9NBA7); assay: Inhibition of falcipain3
T2 sequence (Q9NBA7 whole entry): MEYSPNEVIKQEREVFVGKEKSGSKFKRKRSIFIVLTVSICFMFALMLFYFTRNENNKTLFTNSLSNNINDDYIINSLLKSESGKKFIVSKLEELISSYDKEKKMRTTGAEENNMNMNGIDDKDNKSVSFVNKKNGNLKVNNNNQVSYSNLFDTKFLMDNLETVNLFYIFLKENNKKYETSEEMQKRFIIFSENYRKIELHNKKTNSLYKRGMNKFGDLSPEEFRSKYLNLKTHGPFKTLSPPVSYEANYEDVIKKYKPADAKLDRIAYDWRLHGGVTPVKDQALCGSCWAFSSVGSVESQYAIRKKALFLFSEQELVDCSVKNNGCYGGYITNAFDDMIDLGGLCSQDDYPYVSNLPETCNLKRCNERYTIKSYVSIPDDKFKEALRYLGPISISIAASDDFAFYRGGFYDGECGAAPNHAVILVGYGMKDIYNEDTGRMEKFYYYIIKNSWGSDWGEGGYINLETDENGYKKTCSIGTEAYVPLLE

Plasmodium falciparum [5] = assay: Antimalarial activity against Plasmodium falciparum W2 up to 20 uM; type: functional, organism-based; in short: as §1
Cysteine protease = biological target: T3, Cysteine protease (Leishmania donovani, UniProt Q95WR6); assay: Inhibition of Leishmania donovani cysteine protease
T3 sequence (Q95WR6 whole entry): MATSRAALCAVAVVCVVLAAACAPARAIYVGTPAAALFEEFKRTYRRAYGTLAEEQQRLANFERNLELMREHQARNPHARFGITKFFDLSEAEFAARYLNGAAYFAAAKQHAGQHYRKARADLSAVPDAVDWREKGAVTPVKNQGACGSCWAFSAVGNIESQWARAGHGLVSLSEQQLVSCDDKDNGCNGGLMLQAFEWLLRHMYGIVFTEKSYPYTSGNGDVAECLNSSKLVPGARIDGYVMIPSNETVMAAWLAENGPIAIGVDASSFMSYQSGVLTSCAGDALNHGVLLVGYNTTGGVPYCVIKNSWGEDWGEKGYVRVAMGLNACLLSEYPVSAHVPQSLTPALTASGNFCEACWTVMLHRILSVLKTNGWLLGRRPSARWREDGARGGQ
In short: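 Major cysteine protease purified from L. donovani promastigotes on Con A Sepharose; buffer 100 mM sodium acetate pH 5.5, 10 mM DTT, 0.1% Triton X-100, 1 mM EDTA; enzyme preincubated with compounds (DMSO stock) 10 min at 37 °C; Z-Phe-Arg-AMC at 10 µM final; 30 min at 37 °C; released AMC read fluorometrically.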

[6] = Leishmania donovani, read-out: IC50

Structure (SMILES)	IC50 (Plasmodium falciparum [1]) [µM]	IC50 (Falcipain 2) [µM]	IC50 [4] [µM]	further results
COc1ccc(-c2cncc(-c3cc(NCCCn4ccnc4)nc(C)n3)c2)cc1	2.8			
Cn1c(CSc2ccnc3cc(Cl)ccc23)nnc1SCC(=O)N1CCOCC1	20			IC50 (Vero [2]): Non-toxic; IC50 (Leishmania donovani): Not Active
Cn1c(CSCC(=O)Nc2ccccc2)nnc1SCC(=O)Nc1cccc(Cl)c1	16.6			IC50 (Vero [2]): Non-toxic; IC50 (Leishmania donovani): Not Active
c1ccc(-c2nc(NCCCn3ccnc3)cc(-c3ccncc3)n2)cc1	0.13			IC50 (Vero [2]): Non-toxic; IC90 (Leishmania donovani; Leishmania donovani): 98.2 µM; IC50 (Leishmania donovani; [6]): 50.5 µM
c1ccc(-c2nc(NCCCn3ccnc3)cc(-c3cccnc3)n2)cc1	0.94			IC90 (Leishmania donovani; Leishmania donovani): 56.1 µM; IC50 (Leishmania donovani; [6]): 12.6 µM; IC50 (Vero [3]): 40.7 µM
O=S(=O)(c1ccc(-c2ccc(S(=O)(=O)N3CCOCC3)s2)s1)N1CCOCC1		5.4	37.7	
COc1ccc(-c2cncc(-c3cc(NCc4ccco4)nc(C)n3)c2)cc1	11.5			IC50 (Vero [2]): Non-toxic; IC50 (Leishmania donovani): Not Active
O=S(=O)(c1ccc2c(c1)C(=NO)c1cc(S(=O)(=O)N3CCOCC3)ccc1-2)N1CCOCC1	6			IC50 (Vero [2]): Non-toxic; IC90 (Leishmania donovani; Leishmania donovani): 81 µM; IC50 (Leishmania donovani; [6]): 52.7 µM
COC(=O)c1sccc1NC(=O)CSCc1ccc(Cl)cc1				IC50 (Plasmodium falciparum [5]): Not Active; IC50 (Vero [2]): Non-toxic; IC50 (Leishmania donovani; [6]): 45 µM
Cc1cccc(NC(=O)Cn2c(O)c(/N=N/C(=O)C(=O)NCc3ccccc3)c3ccccc32)c1		1.6	> 50	
Cc1ccc(S(=O)(=O)N(C)C)cc1NS(=O)(=O)c1ccc(-c2ccon2)s1		2.9	> 50	
CCCc1cc(O)nc(SCC(=O)NCCSCc2ccco2)n1		4.6	> 50	
Cn1c(O)c(/N=N/C(=O)CCCCC(=O)/N=N/c2c(O)n(C)c3ccccc23)c2ccccc21		6.5	> 50	
O=C(Cn1nnc(-c2ccccc2)n1)NNC=NOCc1c(F)cccc1Cl		10.8	38.5	
O=C(CS(=O)(=O)c1ccc(Cl)cc1)NCCS(=O)(=O)c1ccccc1				IC50 (Cysteine protease): 24.9 µM
O=C(N[C@@H](COCc1ccccc1)C(=O)ON1C(=O)CCC1=O)OCc1ccccc1				IC50 (Cysteine protease): 23.5 µM
CCCS(=O)(=O)c1cscc1NC(=O)CSCCS(=O)(=O)c1ccc(Cl)cc1		3.4	> 50	
Brc1cncc(-c2cc(NCCCn3ccnc3)nc(-c3ccccc3)n2)c1	0.44			IC90 (Leishmania donovani; Leishmania donovani): 15.4 µM; IC50 (Leishmania donovani; [6]): 7.8 µM; IC50 (Vero [3]): 32.2 µM
N=C(CS(=O)(=O)Cc1ccc(F)cc1)NOC(=O)c1cccs1		50	> 50	
O=C(CCSSCCC(=O)NCc1ccccc1)NCc1ccccc1		15.3	18.8	
Cc1nc(NCCCn2ccnc2)cc(-c2cncc(-c3ccc(F)cc3)c2)n1	2.6			IC90 (Leishmania donovani; Leishmania donovani): 85 µM; IC50 (Leishmania donovani; [6]): 41.2 µM; IC50 (Vero [3]): 41.2 µM
O=C(CSc1nnc(O)n1Cc1ccco1)c1ccc2c(c1)OCCO2		52.3	> 50	

Structure (SMILES)	IC50 (Plasmodium falciparum [1]) [µM]	IC50 (Falcipain 2) [µM]	IC50 [4] [µM]	further results
Cc1csc(Cn2nc(CC(=O)N/N=C/c3ccccc3)c3ccccc3c2=O)n1		54.3	> 50	
COC(=O)c1ccsc1NC(=O)CN1CCN(S(=O)(=O)c2ccc(Cl)cc2)CC1		14.3	49.2	
Cn1c(CSCC(=O)Nc2ccccc2)nnc1SCC(=O)Nc1ccccc1	20			IC50 (Vero [2]): Non-toxic; IC50 (Leishmania donovani): Not Active
Cc1ccc(S(=O)(=O)NC(=O)NCC2CCN(S(=O)(=O)c3ccccc3)CC2)cc1		19	34	
Cc1nc(C)nc(N(CCS(=O)(=O)c2ccccc2)CCS(=O)(=O)c2ccccc2)n1		13.2	> 50	
O=S(=O)(NCc1ccco1)c1ccc2c(c1)Cc1cc(S(=O)(=O)NCc3ccco3)ccc1-2		1.4	11.4	
CSc1cc(CSc2ccc(Cl)cc2)nc(-c2ccccn2)n1	20			IC50 (Vero [2]): Non-toxic; IC90 (Leishmania donovani; Leishmania donovani): 106 µM; IC50 (Leishmania donovani; [6]): 50 µM
O=C(COCC(=O)N/N=C/CCc1ccccc1)N/N=C/CCc1ccccc1	3.9			IC50 (Vero [2]): Non-toxic; IC50 (Leishmania donovani): Not Active
O=C(CSc1nc2ccccc2o1)NCCSCc1ccco1				IC50 (Cysteine protease): 43 µM
O=S(=O)(Cc1ccc(Cl)cc1)Cc1nc(-c2ccsc2)no1		47.8	56.6	
COC(=O)c1sccc1NC(=O)CC(=O)Nc1ccsc1C(=O)OC		10.4	> 50	
C[C@@H](C(=O)NCCS(=O)(=O)c1ccc(Br)cc1)S(=O)(=O)c1ccccc1	9.5			IC50 (Leishmania donovani): Not Active; IC50 (Vero [3]): 48.4 µM
O=C(CSCc1c(F)cccc1Cl)NCCSCc1ccco1	> 2.5			IC50 (Vero [2]): Non-toxic; IC50 (Leishmania donovani; [6]): 107 µM
O=C(NCc1ccncc1)c1ccc(-c2cnn(Cc3ccccc3)c2)nc1	20			
CCOC(=O)c1c2cc(OCC(=O)NCc3ccco3)ccc2n2ccccc12	9.5	13.8	31.2	
O=C(CNC(=O)OCc1ccccc1)N[C@@H](Cc1ccccc1)C(=O)OCc1ccccc1 (Cbz-Gly-Phe-OBn)				IC50 (Cysteine protease): 31.4 µM
C[C@@H]1[C@H](O)[C@@H](C)/C=C/C=C/C=C/C=C/C=C/C=C/C=C/[C@H](O[C@@H]2O[C@H](C)[C@@H](O)[C@H](N)[C@@H]2O)C[C@@H]2O[C@](O)(C[C@@H](O)C[C@@H](O)[C@H](O)CC[C@@H](O)C[C@@H](O)CC(=O)O[C@H]1C)C[C@H](O)[C@H]2C(=O)O [AMPHOTERICIN B]				IC90 (Leishmania donovani; Leishmania donovani): 0.3 µM; IC50 (Leishmania donovani; [6]): 0.04 µM
C[C@@H]1CC[C@H]2[C@@H](C)C(=O)O[C@@H]3O[C@@]4(C)CC[C@@H]1[C@]32OO4 [ARTEMISININ]	0.008			
CC(C)C[C@H](NC(=O)[C@H]1O[C@@H]1C(=O)O)C(=O)NCCCCN=C(N)N [E-64]			0.075	
CC(=O)N[C@@H](CC(C)C)C(=O)N[C@@H](CC(C)C)C(=O)N[C@H](C=O)CCCNC(=N)N [LEUPEPTIN]				IC50 (Cysteine protease): 0.01 µM
N=C(N)c1ccc(OCCCCCOc2ccc(C(=N)N)cc2)cc1 [PENTAMIDINE]				IC90 (Leishmania donovani; Leishmania donovani): 8.3 µM; IC50 (Leishmania donovani; [6]): 2.5 µM
